In ChEMBL document CHEMBL1156932, “Structure based drug design: development of potent and selective factor IXa (FIXa) inhibitors” (J Med Chem, 2010):
pKi: −log10 of the molar value.

Key:
Coagulation factor X = Coagulation factor X (Homo sapiens, UniProt P00742); assay: Inhibition of factor 10a by amidolytic assay
Procedure, shortened: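 […] taken as the mean of at least three experiments. Variation between runs stated as under 10%.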

Coagulation factor IX = Coagulation factor IX (Homo sapiens, UniProt P00740); assay: Inhibition of human recombinant factor 9a by amidolytic assay
Coagulation factor IX, sequence (P00740 47-191 limits assumed): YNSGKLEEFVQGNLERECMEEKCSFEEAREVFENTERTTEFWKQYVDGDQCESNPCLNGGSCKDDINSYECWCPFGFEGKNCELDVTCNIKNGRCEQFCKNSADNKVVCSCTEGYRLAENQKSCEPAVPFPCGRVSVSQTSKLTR
Coagulation factor IX, sequence (P00740 227-461 limits assumed): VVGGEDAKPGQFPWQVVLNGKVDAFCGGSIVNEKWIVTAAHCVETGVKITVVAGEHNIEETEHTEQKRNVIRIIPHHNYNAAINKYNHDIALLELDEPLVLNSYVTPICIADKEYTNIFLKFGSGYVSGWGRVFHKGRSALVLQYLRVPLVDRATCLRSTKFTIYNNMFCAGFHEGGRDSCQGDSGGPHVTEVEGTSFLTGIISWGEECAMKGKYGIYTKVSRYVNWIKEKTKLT

Plasma [1] = assay: Anticoagulant potency in human plasma assessed as concentration required to double the […]; format: functional
Procedure, shortened: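 Citrated plasma from healthy volunteers, centrifuged at 2000g for 10 min and held on ice. Plasma incubated 1 min at 37 C, aPTT reagent (FSL) added, then 3 min at 37 C. Clotting started with 0.025 M CaCl2. Clot formation read at 660 nm on an automated coagulation analyzer.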

[2] = Selectivity ratio of Ki for factor 10a to Ki for human recombinant factor 9a
[3] = Selectivity ratio of Ki for uPA to Ki for human recombinant factor 9a
Plasma [4] = assay: Anticoagulant potency in human plasma assessed as concentration required to double the prothrombin time; format: functional
Procedure, shortened: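 Citrated plasma from healthy volunteers, centrifuged at 2000g for 10 min and held on ice. Plasma incubated 3 min at 37 C before addition of thromboplastin PT reagent (Thromborel S). Clot formation followed at 660 nm in an automated coagulation analyzer.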

Plasma [5] = assay: Anticoagulant potency in human plasma assessed as concentration required to double the thrombin time; format: functional
Procedure, shortened: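 Plasma from citrated blood of healthy volunteers, centrifuged at 2000g for 10 min and kept on ice. Plasma incubated 2 min at 37 C, then thrombin reagent added. Clotting time monitored at 660 nm on an automated analyzer.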

[6] = Protein binding in human plasma; format: ADME, cell-free; conditions: read-out: PPB (converted)
[7] = target: Urokinase-type plasminogen activator (Homo sapiens, UniProt P00749)
[8] = Cmax in anesthetized Sprague-Dawley rat at 5 mg/kg, iv; format: ADME, organism-based; parameters: dose 5 mg/kg, route intravenous; conditions: in vivo
Procedure, shortened: (§1)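 Bolus iv injection over 15 s into anesthetised rats, 3 per group. Citrated blood taken under anesthesia predose and at 2, 5, 15, 30 min and 1, 2, 3 h. Plasma obtained by centrifugation at 1700g, 20 C, 5 min, then stored at -80 C. Two acetonitrile precipitations before drug measurement. Parameters derived by noncompartmental analysis of concentration–time curve.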

[9] = AUC (0 to infinity) in anesthetized Sprague-Dawley rat at 5 mg/kg, iv; format: ADME, organism-based; parameters: dose 5 mg/kg, route intravenous, time infinity; conditions: plasma; procedure, shortened: as §1
[10] = Half life in anesthetized Sprague-Dawley rat at 5 mg/kg, iv; format: ADME, organism-based; parameters: dose 5 mg/kg, route intravenous; conditions: in vivo; procedure, shortened: as §1
[11] = Clearance in anesthetized Sprague-Dawley rat at 5 mg/kg, iv; format: ADME, organism-based; parameters: dose 5 mg/kg, route intravenous; conditions: in vivo; procedure, shortened: as §1
[12] = Metabolic stability in human liver assessed as turnover; format: ADME, tissue-based; conditions: read-out: Stability

Coagulation factor X, sequence (P00742 41-179 limits assumed): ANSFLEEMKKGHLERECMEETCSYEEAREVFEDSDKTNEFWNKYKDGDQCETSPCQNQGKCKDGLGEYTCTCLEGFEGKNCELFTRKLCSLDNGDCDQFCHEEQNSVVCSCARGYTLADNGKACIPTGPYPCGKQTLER
Coagulation factor X, sequence (P00742 235-488 limits assumed): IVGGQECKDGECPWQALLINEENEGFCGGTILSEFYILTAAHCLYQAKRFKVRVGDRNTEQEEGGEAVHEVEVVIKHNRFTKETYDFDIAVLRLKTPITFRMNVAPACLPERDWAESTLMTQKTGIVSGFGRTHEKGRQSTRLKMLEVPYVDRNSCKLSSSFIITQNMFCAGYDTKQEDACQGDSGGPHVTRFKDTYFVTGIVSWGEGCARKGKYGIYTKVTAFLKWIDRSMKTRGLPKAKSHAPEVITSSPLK

SMILES | pKi (Coagulation factor X) | pKi (Coagulation factor IX) | Activity (Plasma [1]) [µM] | Ratio Ki [2] | Ratio Ki [3] | Activity (Plasma [4]) [µM] | Activity (Plasma [5]) [µM] | fraction unbound [6] | pKi [7] | Cmax [8] [µM] | AUC(0-inf) [9] [µM·h] | half-life [10] [h] | clearance [11] [L/h/kg] | metabolised [12] [%]
CNCc1c(NC(=O)OCC(Oc2cccc3sc(C(=N)N)cc23)c2ccccc2)c(C)nn1C (stereo not given) | 5.62 | 8.30 | 7.7 | 475 | 31 | 42 | 56 | 0.05 | 6.81 | – | – | – | – | –
N=C(N)c1cc2c(OC(COC(=O)Nc3ccc(F)cc3)c3ccccc3)cccc2s1 (stereo not given) | 5.77 | 8.10 | – | 213 | 98 | – | – | – | 6.11 | 10.5 | 5.19 | 5.5 | 1.94 | 11
Cc1n[nH]c(C)c1NC(=O)OCC(Oc1cccc2sc(C(=N)N)cc12)c1ccccc1 (stereo not given) | 5.55 | 8.10 | 11.7 | 360 | 7 | 63 | >80 | 0.05 | 7.24 | – | – | – | – | –
N=C(N)c1cc2c(OC(COC(=O)Nc3ccccc3CN3CCNCC3)c3ccccc3)cccc2s1 (stereo not given) | 6.45 | 8.52 | 5 | 118 | 278 | 17 | 20 | 0.05 | 6.08 | – | – | – | – | –
COc1ccc(NC(=O)OC[C@@H](Oc2cccc3sc(C(=N)N)cc23)c2ccccc2)cc1 | 5.42 | 7.46 | – | 108 | 47 | – | – | – | 5.79 | – | – | – | – | –
Cc1nn(C)c(CNC(C)C)c1NC(=O)OCC(Oc1cccc2sc(C(=N)N)cc12)c1ccccc1 (stereo not given) | 5.79 | 8.52 | 5.9 | 542 | 50 | 29 | 25 | 0.04 | 6.82 | – | – | – | – | –
Cc1cc(NC(=O)OCC(Oc2cccc3sc(C(=N)N)cc23)c2ccccc2)n(C)n1 (stereo not given) | 5.69 | 8.00 | 12.8 | 205 | 17 | 57 | 60 | 0.04 | 6.77 | 5.19 | 0.951 | 2.1 | 7.76 | 18
